Results taken from article PMC2682635 (Psychopharmacology, 2009).
Values joined by “and” are separate entries in the source; they are usually repeats but may differ in a detail not shown here. Equal values may be shown once. “Also recorded” adds a separate entry of the source. Read-outs that look alike come from different tables or passages of the source.

Assays:
baboons [1] = experiment: Food-maintained operant behavior procedure; format: in vivo, Papio anubis; conditions: for Time food-maintained behavior was suppressed after administration: high doses
How it was run: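 Test compound or vehicle was diluted in water to 150 ml total and infused intragastrically. Sessions started at 9:00 am right after dosing. Food pellets were available 20 h/day on a fixed-ratio schedule via a Lindsley operandum. Pellets earned were counted in ten 2-h bins up to 20 h. Analysis was repeated-measures two-way ANOVA (dose × time), p<0.05.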

baboons [2] = experiment: Fine-motor task; format: in vivo, Papio anubis; conditions: for Duration to complete the fine-motor task compared to vehicle: across 30, 60 and 120 min
baboons [3] = experiment: 30-min continuous behavioral observation session; format: in vivo, Papio anubis
baboons [4] = experiment: Paper and pencil behavioral checklists; format: in vivo, Papio anubis; conditions: for Return to baseline for all observed behavioral effects, time postadministration: baboon (Papio anubis), in vivo, oral
[5] = baboon
rhesus monkeys = conditions: food-maintained operant procedure; ref McMahon et al. 2003; cited from earlier work
in vivo = conditions: plasma, po
[6] = cited from earlier work; for Mean maximum concentration of GHB in plasma: human, 50 mg/kg GHB
[7] = humans, 25 mg/kg 1,4-BD; ref Thai et al. 2006; cited from earlier work
baboons [8] = conditions: 4 h after administration; reanalyzed data; ref Goodwin et al. 2005; cited from earlier work
baboons [9] = conditions: ref Goodwin et al. 2005, cited from earlier work
humans = conditions: ref Carter et al. 2006; cited from earlier work
[10] = Pharmacokinetics: GHB in plasma after intragastric GHB, GBL or 1,4-BD; conditions: for Mean maximum concentration of GHB in plasma: baboon, ±SD
[11] = 180 mg/kg, 2 h after administration, p<0.001
[12] = 180 mg/kg, 4 h after administration
[13] = 180 mg/kg, 60 to 90 min after drug
[14] = 240 mg/kg, 60 to 90 min after drug
[15] = humans, 25 mg/kg 1,4-BD, ref Thai et al. 2006
[16] = 100 mg/kg, 60 to 90 min after drug

## OCCCCO [1,4-BD, 1,4-butanediol]
Baboons [1]; 56 mg/kg, 4 h after administration, p<0.05
  Food-maintained behavior compared to vehicle: increases
Baboons [1]; [11]
  Food-maintained behavior compared to vehicle: decreased
Baboons [1]; [12]
  Food-maintained behavior compared to vehicle: decreased
Baboons [1]; 240 mg/kg, 2 h postadministration, p<0.001
  Food-maintained behavior compared to vehicle: decreased
Baboons [1]; 240 mg/kg, 4 h postadministration, p<0.05
  Food-maintained behavior compared to vehicle: decreased
Baboons [1]
  Time food-maintained behavior was suppressed after administration: 4 h
Baboons [2]; 180 mg/kg, 60 min postadministration, p<0.001
  Duration to complete the fine-motor task: significantly increased
Baboons [2]; 180 mg/kg, 120 min postadministration, p<0.001
  Duration to complete the fine-motor task: significantly increased
Baboons [2]; 240 mg/kg
  Completion of the fine-motor task: all subjects failed to complete the task within the maximum time of 120 s
Baboons [2]; 240 mg/kg, 120 min postadministration, p<0.001
  Duration to complete the fine-motor task: significantly increased
Baboons [2]; any dose, 30-min postadministration
  Duration to complete the fine-motor task: did not alter
Baboons [3]; 56 mg/kg, 60 to 90 min after drug
  Frequency of scratch/groom compared to vehicle: increased
Baboons [3]; [13]
  Frequency of ataxia compared to vehicle: significantly increased
  Frequency of scratch/groom compared to vehicle: increased
  Frequency of tremor/jerks compared to vehicle: significantly increased
  Frequency of vomit/retch compared to vehicle: significantly increased
Baboons [3]; [14]
  Duration of lip droop compared to vehicle: significantly increased
  Frequency of ataxia compared to vehicle: significantly increased
  Frequency of tremor/jerks compared to vehicle: significantly increased
  Frequency of vomit/retch compared to vehicle: significantly increased
  Time lying down compared to vehicle: significantly increased
Baboons [4]; 180 mg/kg IG
  Duration of effects in ≥50% of subjects, ataxia: 4.0 h
  Duration of effects in ≥50% of subjects, lip droop: 2.5 h
  Duration of effects in ≥50% of subjects, tremor/jerk: 5.0 h
  Duration of effects in ≥50% of subjects, vomit: 2.5 h
  Number of subjects at maximal effect, ataxia: 4/4
  Number of subjects at maximal effect, lip droop: 2/4
  Number of subjects at maximal effect, tremor/jerk: 4/4
  Number of subjects at maximal effect, vomit: 3/4
  Recovery of baseline (100% of subjects), ataxia: 7.0 h
  Recovery of baseline (100% of subjects), lip droop: 4.0 h
  Recovery of baseline (100% of subjects), tremor/jerk: 7.5 h
  Recovery of baseline (100% of subjects), vomit: 7.5 h
  Time to maximal effects, ataxia: 2.0 h
  Time to maximal effects, lip droop: 2 h and 2.0 h
  Time to maximal effects, tremor/jerk: 1.0 h
  Time to maximal effects, vomit: 2.5 h
Baboons [4]; 240 mg/kg IG
  Duration of effects in ≥50% of subjects, ataxia: 4.0 h
  Duration of effects in ≥50% of subjects, lip droop: 3.5 h
  Duration of effects in ≥50% of subjects, tremor/jerk: 6.0 h
  Duration of effects in ≥50% of subjects, vomit: 1.0 h
  Number of subjects at maximal effect, ataxia: 4/4
  Number of subjects at maximal effect, lip droop: 3/4
  Number of subjects at maximal effect, tremor/jerk: 4/4
  Number of subjects at maximal effect, vomit: 3/4
  Recovery of baseline (100% of subjects), ataxia: 6.0 h
  Recovery of baseline (100% of subjects), lip droop: 5.0 h
  Recovery of baseline (100% of subjects), tremor/jerk: 8.0 h
  Recovery of baseline (100% of subjects), vomit: 7.5 h
  Time to maximal effects, ataxia: 2.0 h
  Time to maximal effects, lip droop: 1−2 h and 1 h and 1.0 h
  Time to maximal effects, tremor/jerk: 2.0 h
  Time to maximal effects, vomit: 1.0 h
Baboons [4]; 180 and 240 mg/kg
  Time at which lip droop continued in half of the subjects: 2.5−3.5 h
  Time postadministration by which lip droop was no longer observed: ≤ 5 h
Baboons [4]
  Return to baseline for all observed behavioral effects, time postadministration: 7−8 h
[5]; 32 mg/kg 1,4-BD
  Maximum concentrations of 1,4-BD (range): 0.48 to 0.69 µg/mL
[5]; 100 mg/kg 1,4-BD
  T1/2 for GHB in plasma relative to T1/2 of 1,4-BD (fold longer): five
[5]; 180 mg/kg 1,4-BD
  T1/2 for GHB in plasma relative to T1/2 of 1,4-BD (fold longer): sevenfold
Rhesus monkeys
  Time after administration at which response rate was decreased: 150 min
In vivo; monkey, 32 mg/kg
  AUC: 33.4 µM·h
  Cmax: 5.3 to 7.7 µM
  half-life: 4.13 h
In vivo; monkey, 100 mg/kg
  AUC: 612 µM·h
  Cmax: 47.8 to 590 µM
  half-life: 0.589 h
In vivo; monkey, 180 mg/kg
  AUC: 942 µM·h
  Cmax: 289 to 1100 µM
  half-life: 0.711 h
In vivo
  Tmax: 0.5 h
In vivo; 100 mg/kg
  half-life: < 1 h
In vivo; 180 mg/kg
  half-life: < 1 h
[6]; [15]
  Maximum concentration of GHB, range: 22.2−85.7 μg/ml
  Mean maximum concentration of GHB: 45.6 µg/mL
[7]
  Maximum concentration of 1,4-BD, range: 0.33−14.4 μg/ml
  Mean maximum concentration of 1,4-BD: 3.84 µg/mL

## O=C1CCCO1 [GBL, Gamma-butyrolactone]
Baboons [1]; 100 mg/kg, 2 h after administration, p<0.001
  Food-maintained behavior compared to vehicle: decreased
Baboons [1]; [11]
  Food-maintained behavior compared to vehicle: decreased
Baboons [1]; [12]
  Food-maintained behavior compared to vehicle: decreased
Baboons [1]; 240 mg/kg, one subject (HA), data not shown
  Food-maintained behavior: suppressed over the entire 20 h
Baboons [1]; all doses tested
  Increase of food-maintained behavior: none of the doses increased
Baboons [1]
  Time food-maintained behavior was suppressed after administration: 4 h
Baboons [2]; 100 mg/kg, p<0.001
  Duration to complete the fine-motor task compared to vehicle: increased
Baboons [2]; 180 mg/kg, p<0.001
  Duration to complete the fine-motor task compared to vehicle: increased
Baboons [3]; [16]
  Duration of lip droop compared to vehicle: significantly increased
  Frequency of ataxia compared to vehicle: significantly increased
  Frequency of scratch/groom compared to vehicle: significantly increased
  Frequency of tremor/jerks compared to vehicle: significantly increased
Baboons [3]; [13]
  Duration of lip droop compared to vehicle: significantly higher
  Duration of lying down compared to vehicle: increased
  Frequency of ataxia compared to vehicle: significantly higher
  Frequency of scratch/groom compared to vehicle: decreased
  Frequency of tremor/jerks compared to vehicle: significantly higher
  Frequency of vomit/retch compared to vehicle: increased
Baboons [3]; 240 mg/kg, once in one subject (HA), data not shown
  Observed effects of the high dose: resulted in convulsions; also recorded: vomit/retch, ataxia, tremor/jerks, sedation/anesthesia, and seizures; also recorded: both seizures and catalepsy
Baboons [4]; 100 mg/kg
  Time to maximal effect, ataxia: 30 min
  Time to maximal effect, tremor/jerks: 30 min
Baboons [4]; 100 mg/kg IG
  Duration of effects in ≥50% of subjects, ataxia: 1.0 h
  Duration of effects in ≥50% of subjects, lip droop: 2.0 h
  Duration of effects in ≥50% of subjects, vomit: 1.0 h
  Number of subjects at maximal effect, ataxia: 3/4
  Number of subjects at maximal effect, lip droop: 3/4
  Number of subjects at maximal effect, tremor/jerk: 1/4
  Number of subjects at maximal effect, vomit: 2/4
  Recovery of baseline (100% of subjects), ataxia: 2.5 h
  Recovery of baseline (100% of subjects), lip droop: 3.5 h
  Recovery of baseline (100% of subjects), vomit: 2.0 h
  Time to maximal effects, ataxia: 0.5 h
  Time to maximal effects, lip droop: 1.0 h
  Time to maximal effects, tremor/jerk: 0.5 h
  Time to maximal effects, vomit: 1 h and 1.0 h
Baboons [4]; 180 mg/kg
  Time to maximal effect, ataxia: 30 min
  Time to maximal effect, tremor/jerks: 30 min
Baboons [4]; 180 mg/kg IG
  Duration of effects in ≥50% of subjects, ataxia: 4 h and 4.0 h
  Duration of effects in ≥50% of subjects, lip droop: 2.5 h
  Duration of effects in ≥50% of subjects, tremor/jerk: 5 h and 5.0 h
  Duration of effects in ≥50% of subjects, vomit: 1.0 h
  Number of subjects at maximal effect, ataxia: 4/4
  Number of subjects at maximal effect, lip droop: 4/4
  Number of subjects at maximal effect, tremor/jerk: 4/4
  Number of subjects at maximal effect, vomit: 4/4
  Recovery of baseline (100% of subjects), ataxia: 6.0 h
  Recovery of baseline (100% of subjects), lip droop: 6.0 h
  Recovery of baseline (100% of subjects), tremor/jerk: 6.0 h
  Recovery of baseline (100% of subjects), vomit: 2.0 h
  Time to maximal effects, ataxia: 0.5 h
  Time to maximal effects, lip droop: 0.5 h
  Time to maximal effects, tremor/jerk: 0.5 h
  Time to maximal effects, vomit: 1 h and 1.0 h
Baboons [4]
  Return to baseline for all observed behavioral effects, time postadministration: ≤ 6 h
Rhesus monkeys
  Time after administration at which response rate was decreased: 90 min

## O=C(O)CCCO [GHB, Gamma-hydroxybutyrate]
Baboons [8]
  Food-maintained behavior compared to vehicle: not significantly altered
Baboons [9]; 180−420 mg/kg, 120 min postadministration
  Duration to complete the fine-motor task: increased
Baboons [9]; any dose tested, 60 min postadministration
  Duration to complete the fine-motor task: did not alter
humans
  Time of maximal drug effects postadministration: 1−2 h
[6]; human subjects, total doses of 3−4.5 g GHB (i.e., 42.8 mg/kg), ref Scharf et al. 1998
  Maximum concentration of GHB, range: 30 to 103 µg/mL
[6]; ref Abanades et al. 2007
  Mean maximum concentration of GHB in plasma: 83.1 (+10.7 SD) μg/ml
[6]; ref Palatini et al. 1993
  Mean maximum concentration of GHB in plasma: 20 µg/mL
[10]; 32 mg/kg GHB
  Mean maximum concentration of GHB in plasma: 18.46 (±8.66 SD) μg/ml
[10]; 100 mg/kg GHB
  Mean maximum concentration of GHB in plasma: 72.2 (±15.73 SD) μg/ml
[10]; monkey, plasma, po, 320 mg/kg
  AUC: 4580 µM·h
  Cmax: 598 to 1940 µM
  half-life: 12.2 h
[10]; plasma, po, 320 mg/kg
  Tmax: 6 h
